{"data": "Measurements pooled from the literature", "cell line": "PC-3", "effect on": "cell growth or viability", "note": "Each line is one published result; the experiments were not run side by side."}
{"SMILES": "COc1ccc(-c2cc(-c3cc(OC)ccc3OC)c3c(=O)n(C)c(=O)n(C)c3n2)cc1", "method": "MTT", "time": "48 h", "endpoint": "IC50", "value": "24.6 µM"}
{"SMILES": "Cc1nc(N(Cc2ccccc2)c2ccc3c(c2)/C(=C/c2ccccc2)C(=O)N3Cc2ccccc2)c2ccccc2n1 (mixture of isomers)", "method": "MTT", "endpoint": "IC50", "value": "0.56 µM"}
{"SMILES": "Cc1ccc(-c2cc(-c3ccc(Cl)c(F)c3)c3c(=O)n(C)c(=O)n(C)c3n2)cc1", "method": "MTT", "time": "48 h", "endpoint": "IC50", "value": "41.5 µM"}
{"SMILES": "Cc1nc(Nc2ccc3c(c2)/C(=C/c2ccccc2)C(=O)N3Cc2ccccc2)c2ccccc2n1", "method": "MTT", "endpoint": "IC50", "value": "> 50 µM"}
{"SMILES": "CCCOc1nc(-c2cccc(O)c2)cc(-c2cc3cc(OC)ccc3nc2N2CCOCC2)c1C#N", "method": "MTT", "time": "72 h", "endpoint": "IC50", "value": "0.0639 µM"}
{"SMILES": "O=C(O)c1cccnc1Nc1cccc(C(F)(F)F)c1", "method": "SRB", "time": "48 h", "endpoint": "GI50", "value": "> 30 µM"}
{"SMILES": "Cc1ccc(-c2cc(-c3ccc(N(C)C)cc3)c3c(=O)[nH]c(=O)[nH]c3n2)cc1", "method": "MTT", "time": "48 h", "endpoint": "IC50", "value": "17.4 µM"}
{"SMILES": "CCc1c(C)c2ccc(OCC(=O)NN=Cc3ccc([N+](=O)[O-])cc3)cc2oc1=O", "method": "MTT", "concentration": "31.25 µg/mL", "endpoint": "viability", "value": "22.2%"}
{"SMILES": "CCCOc1nc(-c2cccc(O)c2)cc(-c2cc3cc(Cl)ccc3nc2N2CCOCC2)c1C#N", "method": "MTT", "time": "72 h", "endpoint": "IC50", "value": "0.542 µM"}
{"SMILES": "COc1cc2ncnc(N(C)c3ccc4c(c3)/C(=C/c3ccccc3)C(=O)N4C)c2cc1OC (mixture of isomers)", "method": "MTT", "endpoint": "IC50", "value": "39.2 µM"}
{"SMILES": "CCCOc1ccc2c(C)c(CC)c(=O)oc2c1C", "method": "MTT", "concentration": "125 µg/mL", "endpoint": "viability", "value": "56.8%"}
{"SMILES": "Cc1nc(Nc2ccc3c(c2)/C(=C/c2ccccc2)C(=O)N3C)c2ccccc2n1", "method": "MTT", "endpoint": "IC50", "value": "18.7 µM"}
{"SMILES": "CCc1c(C)c2ccc(OCc3nnc(S)n3N)c(C)c2oc1=O", "method": "MTT", "concentration": "500 µg/mL", "endpoint": "viability", "value": "3.08%"}
{"SMILES": "COc1cc2ncnc(Nc3ccc4c(c3)/C(=C/c3cccc(Cl)c3)C(=O)N4C)c2cc1OC", "method": "MTT", "endpoint": "IC50", "value": "22.2 µM"}
{"SMILES": "C=CC(=O)c1cccnc1Nc1cccc(C(F)(F)F)c1", "method": "SRB", "time": "48 h", "endpoint": "GI50", "value": "11.4 µM"}
{"SMILES": "Cc1c(Cc2ccccc2)c(=O)oc2c(C)c(OCC(=O)NN=Cc3ccccc3)ccc12", "method": "MTT", "concentration": "250 µg/mL", "endpoint": "viability", "value": "14.1%"}
{"SMILES": "COc1cc2ncnc(Nc3ccc4c(c3)/C(=C/c3ccccc3)C(=O)N4C)c2cc1OC", "method": "MTT", "endpoint": "IC50", "value": "37.9 µM"}
{"SMILES": "COc1ccc(-c2cc(-c3c(OC)cccc3OC)c3c(=O)n(C)c(=O)n(C)c3n2)cc1", "method": "MTT", "time": "48 h", "endpoint": "IC50", "value": "18.6 µM"}
{"SMILES": "Cc1c(Cc2ccccc2)c(=O)oc2c(C)c(OCC(=O)NN=Cc3ccc(Cl)cc3)ccc12", "method": "MTT", "concentration": "1000 µg/mL", "endpoint": "viability", "value": "2.23%"}
{"SMILES": "Cc1ccc(-c2cc(-c3ccc(N(C)C)cc3)c3c(=O)n(C)c(=O)n(C)c3n2)cc1", "method": "MTT", "time": "48 h", "endpoint": "IC50", "value": "21.5 µM"}
{"SMILES": "Cc1c(Cc2ccccc2)c(=O)oc2c(C)c(OCC(=O)NN=Cc3ccc([N+](=O)[O-])cc3)ccc12", "method": "MTT", "concentration": "500 µg/mL", "endpoint": "viability", "value": "5.03%"}
{"SMILES": "COc1ccc(-c2cc(-c3c(OC)cccc3OC)c3c(=O)[nH]c(=O)[nH]c3n2)cc1", "method": "MTT", "time": "48 h", "endpoint": "IC50", "value": "41.5 µM"}
{"SMILES": "O=C(O)c1ccccc1Nc1cccc(C(F)(F)F)c1", "method": "SRB", "time": "48 h", "endpoint": "GI50", "value": "> 30 µM"}
{"SMILES": "CCc1c(C)c2ccc(OCC(=O)NNC(=S)Nc3ccccc3)c(C)c2oc1=O", "method": "MTT", "concentration": "500 µg/mL", "endpoint": "viability", "value": "2.61%"}
{"SMILES": "COc1ccc(-c2cc(-c3cccc(Br)c3)c3c(=O)n(C)c(=O)n(C)c3n2)cc1", "method": "MTT", "time": "48 h", "endpoint": "IC50", "value": "18.4 µM"}
